≈ marks a conversion by molar mass, not a printed value. Calls of active or inactive are those of the source. The calls are words filed in the database; no cut-off is given here.
Columns and labels:
[1] = tested on: Mus musculus; assay: Survival of BALB/c mouse pulmonary challenged with Bacillus anthracis at 114 mg/kg, po; assay type: functional
[2] = tested on: Mus musculus; assay: Protection against pulmonary anthrax BALB/c mouse model infected with Bacillus anthracis at 135 mg/kg, po after 6 days; assay type: functional; settings: 144 h
[3] = tested on: Mus musculus; assay: Survival of pulmonary anthrax BALB/c mouse model infected with Bacillus anthracis Ames at 30 mg/kg, sc after 6 days; assay type: functional; settings: 144 h, route subcutaneous
[4] = tested on: Bacillus anthracis; assay: Antimicrobial activity against Bacillus anthracis HH105-5 isolate; assay type: functional
[5] = tested on: Bacillus anthracis; assay: Antimicrobial activity against Bacillus anthracis HH105-6 isolate; assay type: functional
[6] = tested on: Bacillus anthracis; assay: Antimicrobial activity against Bacillus anthracis HHT105-5R isolate; assay type: functional
[7] = tested on: Bacillus anthracis; assay: Antimicrobial activity against Bacillus anthracis HH113-6R isolate; assay type: functional
[8] = tested on: Bacillus anthracis; assay: Antimicrobial activity against Bacillus anthracis HH105-5R isolate; assay type: functional
[9] = tested on: Bacillus anthracis; assay: Protection against Bacillus anthracis challenged BALB/c mouse at 106 mg/kg, iv after 3 days; assay type: functional, organism-based; set-up: dose 106 mg/kg
[10] = tested on: Staphylococcus aureus; assay: Antimicrobial activity against glycopeptide intermediate resistant Staphylococcus aureus 3798 isolate; assay type: functional
Method in brief: (§1)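 MICs were run by broth microdilution as recommended by NCCLS, in cation-adjusted Mueller-Hinton broth. Compound was serially diluted 2-fold, over a final range of 64 to 0.03 µg/mL after inoculation.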

[11] = tested on: Enterococcus faecalis; assay: Antimicrobial activity against vancomycin-susceptible Enterococcus faecalis 559 isolate; assay type: functional; method in brief: as §1
[12] = tested on: Enterococcus faecium; assay: Antimicrobial activity against vancomycin-susceptible Enterococcus faecium 568 isolate; assay type: functional; method in brief: as §1
[13] = tested on: Staphylococcus aureus; assay: Antimicrobial activity against glycopeptide intermediate resistant Staphylococcus aureus 3793 isolate; assay type: functional; method in brief: as §1
[14] = tested on: Enterococcus faecalis; assay: Antimicrobial activity against vancomycin-resistant Enterococcus faecalis 560 isolate; assay type: functional; method in brief: as §1
[15] = tested on: Enterococcus faecium; assay: Antimicrobial activity against vancomycin-resistant Enterococcus faecium 569 isolate; assay type: functional; method in brief: as §1
[16] = tested on: Staphylococcus haemolyticus; assay: Antimicrobial activity against Staphylococcus haemolyticus 602 isolate; assay type: functional; method in brief: as §1
[17] = tested on: Staphylococcus epidermidis; assay: Antimicrobial activity against Staphylococcus epidermidis 533 isolate; assay type: functional; method in brief: as §1
[18] = tested on: Mus musculus; assay: Survival of BALB/c mouse infected with Staphylococcus aureus PGO#172 assessed as mortality at 1 mg/kg, iv; assay type: functional, organism-based; set-up: dose 1 mg/kg
Method in brief: (§2)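 Mice received a lethal dose of S. aureus PGO#172 (ATCC#29213) by intraperitoneal injection. They were treated with an iv bolus at 1, 5, 10, 25 or 50 mg/kg, in groups of five. Mortality was the endpoint, and ED50 was derived from the dose-response.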

[19] = tested on: Bacillus anthracis; assay: Protection against Bacillus anthracis challenged BALB/c mouse at 50 mg/kg, iv; assay type: functional, organism-based; set-up: dose 50 mg/kg
[20] = tested on: Bacillus anthracis; assay: Protection against Bacillus anthracis challenged BALB/c mouse at 25 mg/kg, iv; assay type: functional, organism-based; set-up: dose 25 mg/kg
[21] = tested on: Mus musculus; assay: Survival of BALB/c mouse infected with Staphylococcus aureus PGO#172 assessed as mortality at 50 mg/kg, iv; assay type: functional, organism-based; set-up: dose 50 mg/kg; method in brief: as §2
[22] = tested on: Mus musculus; assay: Survival of pulmonary anthrax BALB/c mouse model infected with Bacillus anthracis Ames at 30 mg/kg, sc twice daily for 6 days; assay type: functional; settings: 144 h, route subcutaneous
[23] = tested on: Mus musculus; assay: Survival of BALB/c mouse pulmonary challenged with Bacillus anthracis at 10 mg/kg; assay type: functional
[24] = tested on: Enterococcus faecalis; assay: Antimicrobial activity against vancomycin-susceptible Enterococcus faecalis Enfa_29212 isolate; assay type: functional; method in brief: as §1
[25] = tested on: Streptococcus pyogenes; assay: Antimicrobial activity against Streptococcus pyogenes Stpy_8668 isolate; assay type: functional
[26] = tested on: Enterococcus faecalis; assay: Antimicrobial activity against vancomycin-resistant Enterococcus faecalis Enfa_vre-2 isolate; assay type: functional; method in brief: as §1
[27] = tested on: Staphylococcus aureus; assay: Antimicrobial activity against methicillin-resistant Staphylococcus aureus Stau_b11386 isolate; assay type: functional; method in brief: as §1
[28] = tested on: Mus musculus; assay: Survival of pulmonary anthrax BALB/c mouse model infected with Bacillus anthracis Ames at 100 mg/kg, sc after 6 days; assay type: functional; settings: 144 h, route subcutaneous
[29] = species on record: Mus musculus; assay: Effect on survival of BALB/c mouse infected with Staphylococcus aureus PGO#172; assay type: functional; method in brief: as §2
[30] = tested on: Mus musculus; assay: Survival of BALB/c mouse pulmonary challenged with Bacillus anthracis at 0.3 mg/kg; assay type: functional
[31] = tested on: Enterococcus faecalis; assay: Antimicrobial activity against vancomycin-resistant Enterococcus faecalis Enfa_t29862 isolate; assay type: functional; method in brief: as §1
[32] = tested on: Mus musculus; assay: Survival of BALB/c mouse pulmonary challenged with Bacillus anthracis at 1 mg/kg; assay type: functional
[33] = tested on: Mus musculus; assay: Survival of pulmonary anthrax BALB/c mouse model infected with Bacillus anthracis Ames at 10 mg/kg, sc after 6 days; assay type: functional; settings: 144 h, route subcutaneous
[34] = tested on: Bacillus anthracis; assay: Antimicrobial activity against Bacillus anthracis Ames; assay type: functional
[35] = tested on: Staphylococcus aureus; assay: Antimicrobial activity against methicillin-resistant Staphylococcus Stau_33591 isolate; assay type: functional; method in brief: as §1
[36] = tested on: Mus musculus; assay: Survival of BALB/c mouse pulmonary challenged with Bacillus anthracis at 3 mg/kg; assay type: functional
[37] = tested on: Staphylococcus aureus; assay: Antimicrobial activity against methicillin-resistant Staphylococcus aureus Stau_Mu50-HIP5406 isolate; assay type: functional; method in brief: as §1
[38] = tested on: Escherichia coli; assay: Antimicrobial activity against Escherichia coli Esco_25922 isolate; assay type: functional
[39] = tested on: Staphylococcus aureus; assay: Antimicrobial activity against methicillin-resistant Staphylococcus aureus Stau_HIP5827 isolate; assay type: functional; method in brief: as §1
[40] = tested on: Staphylococcus aureus; assay: Antimicrobial activity against methicillin-resistant Staphylococcus aureus Stau_29213 isolate; assay type: functional; method in brief: as §1

Compound	survival at 30 mg/kg [3]	MIC [4]	MIC [5]	MIC [6]	MIC [7]	MIC [8]	MIC [10]	MIC [11]	MIC [12]	MIC [13]	MIC [14]	MIC [15]	MIC [16]	MIC [17]	further results
O=C(O)c1cn(C2CC2)c2cc(N3CCNCC3)c(F)cc2c1=O [CIPROFLOXACIN]	75%	8 µg/mL (≈ 24.1 µM)	32 µg/mL (≈ 96.6 µM)	8 µg/mL (≈ 24.1 µM)	4 µg/mL (≈ 12.1 µM)	4 µg/mL (≈ 12.1 µM)	–	–	–	–	–	–	–	–	survival at 114 mg/kg [1]: 87.5%; survival at 135 mg/kg [2]: 75%; Activity [9]: Active
CN[C@H](CC(C)C)C(=O)N[C@H]1C(=O)N[C@@H](CC(N)=O)C(=O)N[C@H]2C(=O)N[C@H]3C(=O)N[C@H](C(=O)N[C@H](C(=O)NC4C5CC6CC(C5)CC4C6)c4cc(O)cc(O)c4-c4cc3ccc4O)[C@H](O[C@@H]3C[C@@](C)(N)[C@H](O)[C@@H](C)O3)c3ccc(cc3)Oc3cc2cc(c3O[C@H]2O[C@@H](CO)[C@H](O)[C@@H](O)[C@@H]2O[C@H]2C[C@](C)(N)[C@@H](O)[C@H](C)O2)Oc2ccc(cc2Cl)[C@H]1O (some centres not stated)	–	–	–	–	–	–	2 µg/mL (≈ 1.18 µM)	1 µg/mL (≈ 0.591 µM)	1 µg/mL (≈ 0.591 µM)	2 µg/mL (≈ 1.18 µM)	16 µg/mL (≈ 9.46 µM)	16 µg/mL (≈ 9.46 µM)	1 µg/mL (≈ 0.591 µM)	0.5 µg/mL (≈ 0.296 µM)	–
CN[C@H](CC(C)C)C(=O)N[C@H]1C(=O)N[C@@H](CC(N)=O)C(=O)N[C@H]2C(=O)N[C@H]3C(=O)N[C@H](C(=O)N[C@@H](C(=O)NC45CC6CC(CC(C6)C4)C5)c4cc(O)cc(O)c4-c4cc3ccc4O)[C@H](O[C@@H]3C[C@@](C)(N)[C@H](O)[C@@H](C)O3)c3ccc(cc3)Oc3cc2cc(c3O[C@H]2O[C@@H](CO)[C@H](O)[C@@H](O)[C@@H]2O[C@H]2C[C@](C)(N)[C@@H](O)[C@H](C)O2)Oc2ccc(cc2Cl)[C@H]1O	–	–	–	–	–	–	–	–	–	–	–	–	–	–	Activity [18]: inactive; Activity [19]: Active; Activity [20]: Active; Activity [21]: Active
CN[C@H](CC(C)C)C(=O)N[C@H]1C(=O)N[C@@H](CC(N)=O)C(=O)N[C@H]2C(=O)N[C@H]3C(=O)N[C@H](C(=O)N[C@H](C(=O)NC4C5CC6CC(C5)CC4C6)c4cc(O)cc(O)c4-c4cc3ccc4O)[C@H](O)c3ccc(c(Cl)c3)Oc3cc2cc(c3O[C@H]2O[C@@H](CO)[C@H](O)[C@@H](O)[C@@H]2O[C@H]2C[C@@](C)(N)C(O)[C@@H](C)O2)Oc2ccc(cc2Cl)[C@H]1O (some centres not stated)	–	–	–	–	–	–	4 µg/mL (≈ 2.53 µM)	0.5 µg/mL (≈ 0.316 µM)	0.5 µg/mL (≈ 0.316 µM)	4 µg/mL (≈ 2.53 µM)	64 µg/mL (≈ 40.4 µM)	64 µg/mL (≈ 40.4 µM)	1 µg/mL (≈ 0.632 µM)	1 µg/mL (≈ 0.632 µM)	–
CN[C@H](CC(C)C)C(=O)N[C@H]1C(=O)N[C@@H](CC(N)=O)C(=O)N[C@H]2C(=O)N[C@H]3C(=O)N[C@H](C(=O)N[C@H](C(=O)NC45CC6CC(CC(C6)C4)C5)c4cc(O)cc(O)c4-c4cc3ccc4O)[C@H](O[C@@H]3C[C@@](C)(N)[C@H](O)[C@@H](C)O3)c3ccc(cc3)Oc3cc2cc(c3O[C@H]2O[C@@H](CO)[C@H](O)[C@@H](O)[C@@H]2O[C@H]2C[C@](C)(N)[C@@H](O)[C@H](C)O2)Oc2ccc(cc2Cl)[C@H]1O	88%	0.5 µg/mL (≈ 0.296 µM)	0.5 µg/mL (≈ 0.296 µM)	0.25 µg/mL (≈ 0.148 µM)	0.5 µg/mL (≈ 0.296 µM)	0.25 µg/mL (≈ 0.148 µM)	2 µg/mL (≈ 1.18 µM)	0.5 µg/mL (≈ 0.296 µM)	0.5 µg/mL (≈ 0.296 µM)	1 µg/mL (≈ 0.591 µM)	8 µg/mL (≈ 4.73 µM)	4 µg/mL (≈ 2.37 µM)	0.25 µg/mL (≈ 0.148 µM)	0.25 µg/mL (≈ 0.148 µM)	survival at 30 mg/kg [22]: 86%; survival at 10 mg/kg [23]: 85.7%; MIC [24]: 0.4 µg/mL (≈ 0.237 µM); MIC [25]: 0.2 µg/mL (≈ 0.118 µM); MIC [26]: 12.5 µg/mL (≈ 7.39 µM); MIC [27]: 0.78 µg/mL (≈ 0.461 µM); survival at 100 mg/kg [28]: 100%; ED50 [29]: 20.4 mg/kg; survival at 0.3 mg/kg [30]: 12.5%; MIC [31]: 6.25 µg/mL (≈ 3.7 µM); survival at 1 mg/kg [32]: 50%; survival at 10 mg/kg [33]: 88%; MIC [34]: 0.5 µg/mL (≈ 0.296 µM); MIC [35]: 0.78 µg/mL (≈ 0.461 µM); survival at 3 mg/kg [36]: 62.5%; MIC [37]: 0.4 µg/mL (≈ 0.237 µM); MIC [38]: > 50 µg/mL; MIC [39]: 1.56 µg/mL (≈ 0.922 µM); MIC [40]: 0.78 µg/mL (≈ 0.461 µM)

Reference: ChEMBL document CHEMBL1146231, “Novel semisynthetic derivative of antibiotic Eremomycin active against drug-resistant gram-positive pathogens including Bacillus anthracis” (J Med Chem, 2007)
